Results from different studies.
Compare with care: the assays were run in different laboratories.
Dhodh: Dihydroorotate dehydrogenase (quinone), mitochondrial (Dhodh, Mus musculus, UniProt O35435)
EPHX2: Bifunctional epoxide hydrolase 2 (EPHX2, Homo sapiens, UniProt P34913)
ESR2: Estrogen receptor beta (ESR2, Homo sapiens, UniProt Q92731)

| Structure (SMILES) | target | observed | mode | method | measurement | value |
| --- | --- | --- | --- | --- | --- | --- |
| Cn1nc2c(=O)n(C3CC3)ncc2c1[C@](O)(c1cnc(C(F)(F)F)c(Cl)c1)C(F)(F)F | Dhodh | enzyme activity | inhibitor | absorbance | IC50 | > 30000 nM |
| O=C(Nc1ccc(-c2cccc3ncccc23)cc1)C1CCN(S(=O)(=O)c2ccccc2Cl)CC1 | EPHX2 | enzyme activity | inhibitor | fluorescence | IC50 | 1.7 nM |
| CC[C@@](N)(c1cnc(C(F)(F)F)c(Cl)c1)c1c2ncn(C3CC3)c(=O)c2nn1C | Dhodh | enzyme activity | inhibitor | absorbance | IC50 | 6700 nM |
| O=C1CC[C@H](N2Cc3cc(N4CCN(CC5CCN(c6ccc([C@@H]7c8ccc(O)cc8CC[C@@H]7c7ccccc7)cc6)CC5)CC4)ccc3C2=O)C(=O)N1 | ESR2 | ligand displacement |  | radioligand | IC50 | 5 nM |
| C[C@H]1CCC[C@@]2(C)CCCC[C@]12O | OR11A1 (Homo sapiens, UniProt Q9GZK7) | cAMP | agonist | luciferase | EC50 | 28000 nM |
| C[C@@H]1O[C@@H](O[C@@H]2[C@@H](O)[C@H](OCCc3ccc(O)c(O)c3)O[C@H](CO)[C@H]2OC(=O)/C=C/c2ccc(O)c(O)c2)[C@H](O)[C@H](O)[C@H]1O | Aldo-keto reductase family 1 member B1 (AKR1B1, Homo sapiens, UniProt P15121) | enzyme activity | inhibitor |  | IC50 | 1170 nM |
| Oc1ccc2c3c(cnc2c1)-c1ccc(C(F)(F)F)cc1O[C@@H]3c1ccc(OCCN2CC(CF)C2)cc1 | ESR2 | ligand displacement |  | radioligand | Ki | 0.11 nM |
| C[S+]([O-])CCCCN=C=S (stereo not drawn) | EPHX2 | enzyme activity | inhibitor | fluorescence | IC50 | 3650 nM |
| N[C@@H](Cc1ccccc1)C(=O)O | Intestinal-type alkaline phosphatase (ALPI, Bos taurus, UniProt P19111) | enzyme activity | inhibitor |  | IC50 | 78400 nM |
| C=CCN=C=S | EPHX2 | enzyme activity | inhibitor | fluorescence | IC50 | 11600 nM |
| O=C(Nc1ccc(-c2ccc3ncccc3c2)cc1)C1CCN(S(=O)(=O)c2ccccc2Cl)CC1 | EPHX2 | enzyme activity | inhibitor | fluorescence | IC50 | 5.4 nM |
| O=c1c(O)c(-c2ccc(O)c(O)c2)oc2cc(O)ccc12 | Dual specificity mitogen-activated protein kinase kinase 4 (MAP2K4, Homo sapiens, UniProt P45985) | enzyme activity | inhibitor | ADP detection | IC50 | 2900 nM |
